# Calls of active or inactive are those of the source. The calls are words filed in the database; no cut-off is given here.
# Species on record: Mus musculus
# Experiment: Binding affinity to amyloid beta in APP/PS1 transgenic C57 mouse brain at 1 uM after 10 mins by fluorescence assay
# Type: tissue-based
# Settings: not given
# Outline: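 Paraffin-embedded brain sections (10 μm) from APP/PS1 C57 transgenic mouse, deparaffinized through xylene and graded ethanol, then PBS (0.2 M, pH 7.4) 30 min. Sections incubated 10 min with compound (1 μM in 20% ethanol), washed with 50% ethanol and PBS. Confocal fluorescence read at excitation 405 nm, 505 nm long-pass. Plaques confirmed with thioflavin-S (1 μM) on adjacent sections.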
row,SMILES,Activity
1,CN(C)c1ccc(/C=C/c2ccc(-c3cccs3)s2)cc1,Active
2,CC(C)(C)c1ccc(/C=C/c2ccc(-c3cccs3)s2)cc1,Active
3,CN(C)c1ccc(/C=C/c2ccc(-c3ccc(Br)s3)s2)cc1,Active
4,O=[N+]([O-])c1ccc(/C=C/c2ccc(-c3ccc(Br)s3)s2)cc1,Active

# Target: not listed separately
# Experiment: Displacement of [125I]-TZDM from amyloid beta 1 to 42 after 2 hrs by gamma counting
# Settings: not given
# Outline: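 Aβ1-42 aggregated at 0.25 mg/mL in pH 7.4 buffer (10 mM sodium phosphate, 1 mM EDTA), 37 °C for 42 h with shaking. Fibrils (28 nM final) mixed with [125I]TZDM and inhibitor (10^-5 to 10^-10 M in EtOH) in PBS (0.2 M, pH 7.4). Incubated 2 h at 37 °C; nonspecific binding taken with 100 nM TZDM. Bound and free separated by vacuum filtration through glass fibre filters, washed with cold PBS containing 10% ethanol, then counted; Ki reported.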
SMILES,Ki,inhibition
Brc1ccc(-c2ccc(/C=C/c3ccc(I)cc3)s2)s1,0.51 nM,Dose-dependent effect
CN(C)c1ccc(/C=C/c2ccc(-c3cccs3)s2)cc1,0.73 nM,Dose-dependent effect
Brc1ccc(-c2ccc(/C=C/c3ccccc3)s2)s1,1.32 nM,Dose-dependent effect
Cc1ccc(/C=C/c2ccc(-c3ccc(Br)s3)s2)cc1,0.45 nM,Dose-dependent effect
COc1ccc(/C=C/c2ccc(-c3cccs3)s2)cc1,1.48 nM,Dose-dependent effect
COc1ccc(/C=C/c2ccc(-c3ccc(Br)s3)s2)cc1,0.72 nM,Dose-dependent effect
Fc1ccc(/C=C/c2ccc(-c3ccc(I)s3)s2)cc1,0.55 nM,Dose-dependent effect
Brc1ccc(/C=C/c2ccc(-c3ccc(I)s3)s2)cc1,0.19 nM,Dose-dependent effect
Clc1ccc(/C=C/c2ccc(-c3ccc(Br)s3)s2)cc1,1.02 nM,Dose-dependent effect
Oc1ccc(/C=C/c2ccc(-c3ccc(Br)s3)s2)cc1,3.6 nM,Dose-dependent effect
Fc1ccc(/C=C/c2ccc(-c3ccc(Br)s3)s2)cc1,0.81 nM,Dose-dependent effect
COc1ccc(/C=C/c2ccc(-c3ccc(I)s3)s2)cc1,0.3 nM,Dose-dependent effect
CC(C)(C)c1ccc(/C=C/c2ccc(-c3cccs3)s2)cc1,0.73 nM,Dose-dependent effect
Fc1ccc(/C=C/c2ccc(-c3cccs3)s2)cc1,4.06 nM,Dose-dependent effect
Brc1ccc(/C=C/c2ccc(-c3ccc(Br)s3)s2)cc1,0.22 nM,Dose-dependent effect
CN(C)c1ccc(/C=C/c2ccc(-c3ccc(Br)s3)s2)cc1,0.36 nM,Dose-dependent effect
Ic1ccc(/C=C/c2ccc(-c3ccc(I)s3)s2)cc1,0.63 nM,Dose-dependent effect
Cc1ccc(/C=C/c2ccc(-c3ccc(I)s3)s2)cc1,0.8 nM,Dose-dependent effect
Cc1ccc(/C=C/c2ccc(-c3cccs3)s2)cc1,1.15 nM,Dose-dependent effect
CC(C)(C)c1ccc(/C=C/c2ccc(-c3ccc(Br)s3)s2)cc1,0.95 nM,Dose-dependent effect
Brc1ccc(/C=C/c2ccc(-c3cccs3)s2)cc1,0.99 nM,Dose-dependent effect
Clc1ccc(/C=C/c2ccc(-c3ccc(I)s3)s2)cc1,1.1 nM,Dose-dependent effect
Clc1ccc(/C=C/c2ccc(-c3cccs3)s2)cc1,0.74 nM,Dose-dependent effect
Ic1ccc(/C=C/c2ccc(-c3cccs3)s2)cc1,0.92 nM,Dose-dependent effect
Ic1ccc(-c2ccc(/C=C/c3ccccc3)s2)s1,0.24 nM,Dose-dependent effect
CC(C)(C)c1ccc(/C=C/c2ccc(-c3ccc(I)s3)s2)cc1,1.58 nM,Dose-dependent effect
O=[N+]([O-])c1ccc(/C=C/c2ccc(-c3cccs3)s2)cc1,0.56 nM,Dose-dependent effect
O=[N+]([O-])c1ccc(/C=C/c2ccc(-c3ccc(Br)s3)s2)cc1,0.1 nM,Dose-dependent effect
Nc1ccc(/C=C/c2ccc(-c3cccs3)s2)cc1,41 nM,Dose-dependent effect
C(=C\c1ccc(-c2cccs2)s1)/c1ccccc1,4.78 nM,Dose-dependent effect

# Species on record: Mus musculus
# Experiment: Binding affinity to amyloid beta in APP/PS1 transgenic C57 mouse brain cortex at 5 uCi/100 uL after 30 mins by autoradiography
# Type: tissue-based
# Settings: tested as the 125I-labelled form
# Outline: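 Deparaffinized transgenic mouse brain sections incubated 30 min at room temperature with [125I]-labelled tracer (5 μCi/100 μL). Washed with saturated Li2CO3 in 40% EtOH for 3 min, then 40% EtOH for 3 min, then rinsed 30 s in water. Plaques checked afterwards by thioflavin-S (1 μM) fluorescence staining of the same sections.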
row,SMILES,Activity
1,COc1ccc(/C=C/c2ccc(-c3ccc(I)s3)s2)cc1,Active
2,Ic1ccc(/C=C/c2ccc(-c3cccs3)s2)cc1,Active
